# A selection: hits, their analogues and other compounds. The true share with any hit is near 3.7%.
# Kir21 inh: inhibitors of mouse Kir2.1 inward-rectifier potassium channel | AID 1672, 2009 | HEK293-Kir2.1, FluxOR thallium flux fluorescence; active compounds read low | 310,000 compounds, 0.85% hits | B-score at 10 µM;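 active means fluorescence ratio B-score at or below minus 3 SD of library scores, with starting-brightness B-score within 2 SD, cut at about -4.2 in these data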;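 further: channel flux triggered by added potassium and thallium sulfate stimulus; B-score of peak minus minimum fluorescence over baseline after thallium stimulus; more negative B-score means stronger Kir2.1 block with less thallium influx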
# hERG protect: hERG rescue from dofetilide block, primary screen, cell-based, CHO-hERG, FluxOR thallium flux, dofetilide IC70 | dofetilide IC70 present | activation (rescue from dofetilide block), less the hit threshold, % at 10 µM | 310,000 compounds, 0.51% hits;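 active means activation above the mean of controls blocked by dofetilide plus 5 SD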;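 further: thallium influx through hERG after potassium depolarization seen as dye fluorescence rise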
# KCNQ1 act: potentiators or activators of KCNQ1 channel, primary screen, cell-based, thallium flux, high-throughput | CHO-K1 KCNQ1, thallium flux FluxOR fluorescence; active compounds read high | AID 2648, 2010 | B-score at 10 µM | Potassium voltage-gated channel subfamily KQT member 1 (Homo sapiens), P51787 | 310,000 compounds, 0.35% hits;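 active means fluorescence ratio B-score, a plate-corrected score, at least three library SD, with initial intensity B-score within 5 SD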
#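 Assay system: CHO-K1 cells stably expressing KCNQ1; Medium: assay buffer with matched DMSO; Also added: K+/Tl+ depolarizing stimulus; Dosing: single dose; Timing: dye 90 min, compound 20 min, room temperature; Measured by: kinetic FluxOR thallium fluorescence, 10-s 1-Hz baseline, 110-s post-stimulus read; Read-out: peak-minus-minimum fluorescence over initial fluorescence, negative-control normalized, B-scored.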
# KCNQ1 block: inhibitors of human KCNQ1 channel, primary screen, cell-based, thallium flux, high-throughput. CHO-K1 KCNQ1, FluxOR thallium flux fluorescence; active compounds read high. B-score at 10 µM. 310,000 compounds, 1.3% hits. AID 2642, 2010;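 active means compounds whose thallium flux B-score, printed positive for inhibition, exceeds three library SD while starting fluorescence stays within three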;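 further: channel opened by potassium depolarization with thallium stimulus after 20 min compound exposure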
# KCNK3 inh: human KCNK3 channel inhibitors, primary screen, CHO cells, FluxOR thallium flux, B-score. Potassium channel subfamily K member 3 (Homo sapiens), O14649. FluxOR fluorescence; active compounds read low. B-score at 10 µM. 340,000 compounds, 0.84% hits. AID 602410, 2012;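 active means B-score under library mean minus 4 SD, starting fluorescence ratio at most library mean plus 5 SD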;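 further: more negative B-score means stronger inhibition of thallium flux through KCNK3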
# KCNK9 inh: KCNK9 potassium channel inhibitors, primary screen, HEK293 cells, thallium flux | 310,000 compounds, 1.2% hits | B-score at 10 µM | FluxOR thallium flux fluorescence; active compounds read low | Potassium channel subfamily K member 9 (Homo sapiens), Q9NPC2;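 active means ratio B-score over 3 SD below the library mean, with starting fluorescence within 5 SD of its mean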;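 further: negative B-score means less thallium flux so channel inhibition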
# Target sequence (Q9NPC2 whole entry, looked up): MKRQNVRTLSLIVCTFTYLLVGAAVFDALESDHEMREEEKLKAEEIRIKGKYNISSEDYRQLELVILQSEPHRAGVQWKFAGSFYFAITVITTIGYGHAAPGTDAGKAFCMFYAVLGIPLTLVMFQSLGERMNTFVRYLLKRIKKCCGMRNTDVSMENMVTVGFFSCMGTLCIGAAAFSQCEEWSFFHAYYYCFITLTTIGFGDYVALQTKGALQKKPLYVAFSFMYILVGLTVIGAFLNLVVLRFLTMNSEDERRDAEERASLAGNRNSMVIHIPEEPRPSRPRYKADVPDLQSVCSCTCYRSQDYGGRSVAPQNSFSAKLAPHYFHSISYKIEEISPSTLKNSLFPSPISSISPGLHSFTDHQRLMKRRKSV
# * = called active by the depositor; i = inactive; nt = not tested or not shown.
SMILES,Kir21 inh,hERG protect,KCNQ1 act,KCNQ1 block,KCNK3 inh,KCNK9 inh
O=C(NC(=S)Nc1ccc(Cl)cn1)C12CC3CC(CC(C3)C1)C2,0.29,-0.4,i,i,i,i
CCc1nnc(NS(=O)(=O)c2ccc(NC(=O)c3ccc(Cl)cc3)cc2)s1,1.01,-10.0,i,i,i,i
COc1ccc(-c2nnc(SCC(=O)N3CCCC3=O)n2N)cc1OC,nt,nt,nt,nt,i,nt
CCOC(=O)C1CCN(c2ncnc3c(C)csc23)CC1,0.28,-4.1,i,i,i,i
CN(C(=O)CSc1ncnc2scc(-c3ccccc3)c12)C1CCS(=O)(=O)C1 (centres undefined),-0.44,-9.0,i,i,i,i
CC(C)(C)OC(=O)N1CCC[C@H]1c1nnc(SCc2c(Cl)cccc2Cl)o1,-3.18,-15.7,i,i,i,i
OC(CNC1CCCc2ccccc21)COc1ccc2ccccc2c1 (centres undefined),-10*,-14.5,i,i,i,i
CCOC(=O)Cn1c(=S)[nH]c2c(oc3ccc(Cl)cc32)c1=O,-1.94,-14.0,12*,i,i,i
CCN(CC)CCNC(=O)C1CCN(S(=O)(=O)c2c(C)noc2/C=C/c2ccccc2F)CC1,-4.59*,-11.8,i,i,i,i
O=C(O)CC1=C(Nc2ccccc2)C(=O)N(c2ccccc2)C1c1ccc(Br)cc1 (centres undefined),0.44,-10.4,i,i,i,i
Cc1ccc(S(=O)(=O)CC(=O)Nc2nc(-c3ccccc3)cs2)cc1,0.85,-8.1,i,6*,i,i
Oc1ccc(Cl)cc1CNc1cccc2cccnc12,1.99,-3.9,i,i,i,-7.75*
CC1(C)CC[C@]2(CO)[C@@H](O)C[C@]3(C)C(=CCC4[C@@]5(C)CC[C@H](O)C(C)(C)C5CC[C@]43C)[C@@H]2C1 (some centres undefined),0.6,0.5,34*,i,nt,i
COC(=O)c1ccc(NC(=O)CCN2C(=O)C3C4CCC(C4)C3C2=O)cc1 (centres undefined),-0.34,-12.5,i,i,i,i
CN(CC(=O)Nc1ccc(Cl)c(C(F)(F)F)c1)C(=O)COC(=O)C1CC2CCCC(C1)C2=O (centres undefined),nt,nt,nt,nt,i,nt
O=C(N[C@@H](Cc1ccccc1)C(=O)OCc1ccccc1)c1nc[nH]c1C(=O)N1CCc2ccccc2C1,1.45,-8.1,i,6*,i,i
Cc1noc(C)c1CSc1nc2[nH]ncc2c(=O)n1-c1ccccc1,-0.91,-7.5,i,i,i,i
CN(CCC#N)C(=O)CSc1ncnc2sc(-c3ccccc3)cc12,-0.06,-3.9,i,i,i,i
OCCNCc1cc(Br)ccc1OCc1ccc(Cl)cc1Cl,-0.26,-20.6,i,i,i,i
O=C(O)CCC(=O)N1CCN(c2cccc(Cl)c2)CC1,0.81,-10.3,i,i,i,i
COc1cccc(CN(C)C(=O)Cc2c[nH]c3ccccc23)c1OC,-0.65,-6.8,i,i,i,i
COc1ccccc1N1CCN(CC(O)c2ccc3cc[nH]c3c2)CC1 (centres undefined),0.13,-12.6,i,i,i,i
O=C(NCc1cccs1)c1ccc(S(=O)(=O)N2CCOCC2)cc1,0.9,-8.9,i,i,i,i
CCCCC1CN2CCc3c([nH]c4ccccc34)C2(C)C1 (centres undefined),-2.48,-14.6,i,i,i,i
O=C(NC(=S)NCc1ccccc1)c1ccc(Br)o1,-1.41,39.1*,59*,i,i,i
SMILES,Kir21 inh,hERG protect,KCNQ1 act,KCNQ1 block,KCNK3 inh,KCNK9 inh
COC(=O)c1ccc(CNC(=O)c2ccc(OC)c(S(=O)(=O)NC3CCCC3)c2)cc1,nt,nt,nt,nt,i,nt
N#C/C(=C\c1ccc(-c2ccccc2Cl)o1)C(=O)Nc1nc2ccccc2s1,0.5,10.3*,i,i,i,i
CCn1c(=O)c(C(=O)NNS(=O)(=O)c2ccc(Br)cc2)c(O)c2ccccc21,-0.02,-9.1,i,6*,i,i
O=C(CSc1nc2ncc(Cl)cc2[nH]1)N(Cc1ccccc1)C1CCS(=O)(=O)C1 (centres undefined),1.12,-14.0,i,i,i,i
COc1ccc(OC)c(Nc2c3ccccc3nc3ccccc23)c1,-4.63*,-16.3,i,i,i,i
CCCn1c(N)c(C(=O)CSc2nc3ccccc3s2)c(=O)[nH]c1=O,1.06,5.4*,i,i,i,i
Cc1cc2nc(-c3ccc(SCc4ccccc4C#N)nc3)[nH]c2cc1C,-0.95,-0.5,i,7*,i,i
CNC(=S)N(CCc1c(C)[nH]c2ccc(C)cc12)Cc1ccco1,-5.03*,-5.5,i,i,i,i
Cn1c(=O)c2c(SCC(=O)NC3CCCC3)nc(CC(C)(C)C)nc2n(C)c1=O,0.18,-6.2,i,i,i,i
COc1ccc(CCNC(=O)C2(c3ccccc3)CC2)cc1,-4.61*,-11.0,i,i,i,i
O=C(CC(c1ccccc1)c1ccccc1O)NCc1ccccc1Cl (centres undefined),-1.48,-9.6,i,i,i,-7.55*
O=C(c1ccc(Cl)cc1)N1CCCOC1,-0.27,7.0*,i,i,i,i
O=[N+]([O-])c1ccccc1OCCNCc1ccccc1,-1.76,7.2*,i,i,i,i
Cc1onc(-c2ccccc2Cl)c1C(=O)Nc1nnc(-c2cccc([N+](=O)[O-])c2)s1,1.24,-17.3,i,11*,i,i
CC(c1nnc(SCC(=O)NC(=O)NCc2ccco2)n1-c1ccc(Cl)cc1)N(C)C (centres undefined),0.13,-14.2,i,i,i,i
O=C(Nc1cccc(Cl)c1)Nc1cccc(Cl)c1,0.3,-8.3,i,i,i,i
Cc1cc(C(=O)Cn2nnc(-c3ccc(Cl)cc3)n2)c(C)n1CC1CCCO1 (centres undefined),0.31,-3.0,i,i,i,i
CCC1=NN(C(=O)C(=O)Nc2ccc(Br)cc2)C(O)(C(F)(F)F)C1 (centres undefined),0.86,-3.3,i,6*,i,i
O=C(c1ccc(OC2CCN(CCCc3ccccc3)CC2)cc1)N1CCCC1,-5.9*,-12.2,i,i,i,i
COCCn1c(SCC(=O)Nc2nc(C)c(Cl)cc2Cl)nc2ccccc21,-6.29*,-3.1,i,i,i,i
O=C1c2cccc3c([N+](=O)[O-])ccc(c23)C(=O)N1c1ccc(Cl)cn1,-4.95*,-19.1,i,7*,i,i
